Results reported in article PMC12107431 (Nucleic Acids Research, 2025).
Substitutions are numbered along the chain they refer to. Names and notes keep the numbering of the source. Values joined by “and” are separate entries in the source; they are usually repeats but may differ in a detail not shown here. Identical values can stand only once. No end group written: not given here.

T1: ETO2-NHR4 (Homo sapiens, UniProt O75081)
T1 sequence (O75081 551-597): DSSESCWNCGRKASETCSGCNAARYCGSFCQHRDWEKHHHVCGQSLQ

B1: (M)PPPLx4 (GATAD2A residues 177-284, four polyproline-leucine motifs) (peptide, UniProt Q86YP4 177-284, looked up)
chain: QKPTGSVGSTVTTPPPLVRGTQNIPAGKPSLQTSSARMPGSVIPPPLVRGGQQASSKLGPQASSQVVMPPLVRGAQQIHSIRQHSSTGPPPLLLAPRASVPSVQIQGQ
B2: PPPLx2A (GATAD2A residues 177-235, first two motifs) (peptide, UniProt Q86YP4 177-235, looked up)
chain: QKPTGSVGSTVTTPPPLVRGTQNIPAGKPSLQTSSARMPGSVIPPPLVRGGQQASSKLG
B3: ETO2-NHR3-4 (NHR3 and NHR4 domains of human ETO2, residues 480-597) (domain or fragment, UniProt O75081 480-597, looked up)
chain: GYVPEDIWRKAEEAVNEVKRQAMSELQKAVSDAERKAHELITTERAKMERALAEAKRQASEDALTVINQQEDSSESCWNCGRKASETCSGCNAARYCGSFCQHRDWEKHHHVCGQSLQ
B4: ETO2-NHR3-4 (V497I/A501L) (domain or fragment, human, UniProt O75081 480-597, looked up)
chain: B3 chain with V18I, A22L
B5: (M)PPPLx4: bacterially expressed GATAD2A residues 177–284 with four (M)PPPL motifs and C-terminal Twin-Strep-tag (protein)
chain: B1 chain
modifications: left off: thioredoxin, N-terminal, cleaved | His6, N-terminal, cleaved | Twin-Strep-tag, C-terminal, state not stated

Legend:
ETO2-NHR4 [1] = target: T1, ETO2-NHR4; test: 15N-HSQC chemical shift perturbation titration; format: binding
NHR3 domain of ETO = conditions: PKA (RIIα) binding to NHR3 domain of ETO; cited from earlier work
ETO2-NHR3-4 [2] = test: ITC with ETO2-NHR3-4 in the presence of PKA; format: binding, human; conditions: ITC KD with vs without PKA (RIIα)
Summary of the method: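 ETO2-NHR3-4 (50 μM) is premixed at a 2:1 molar ratio with PKA (RII)α residues 1–45 (100 μM), both bacterially expressed and purified by Ni affinity, TEV cleavage and size exclusion. N-CoRx2A or PPPLx2A peptide (250 μM) is titrated in: 20 × 2 μL injections 180 s apart at 25 °C, in 25 mM Bis-Tris pH 7.2, 100 mM NaCl, 1 mM DTT, 50 μM ZnSO4. KD is fitted by software and reported as mean ± SD of two runs.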

[3] = target: B1; test: ITC
[4] = target: B3; test: ITC
[5] = target: B3; test: ITC; remark: listed apart in the source
SEC-MALS = target: the molecule itself; test: SEC-MALS
ETO2-NHR4 [6] = target: T1, ETO2-NHR4; test: Isothermal titration calorimetry; format: binding; conditions: all four motifs vs single motifs
ETO2-NHR3-4 [7] = test: Isothermal titration calorimetry; format: binding, human; conditions: ITC KD ratio

**Q.** For KYGASSQVVMPPLVRGAQQ-NH2 [MPPL-3], which Kd (ETO2-NHR4 [1]) is on record?
**A.** 249 ± 3 µM

**Q.** Which Kd (NHR3 domain of ETO) does the source give for “PKA (RIIα): cAMP-dependent protein kinase type II-alpha regulatory subunit; residues 1–45 used here” here?
**A.** 0.128 µM

**Q.** With “PPPLx2A: bacterially expressed GATAD2A residues 177–235, first two motifs (QKPTGSVGSTVTTPPPLVRGTQNIPAGKPSLQTSSARMPGSVIPPPLVRGGQQASSKLG; also: C-terminal Twin-Strep-tag, state not given here)” as the molecule, how does the “reduction of affinity for ETO2-NHR3-4 by PKA (RIIα)” value (ETO2-NHR3-4 [2]) read?
**A.** approximately 10 fold

**Q.** With DSSESCWNCGRKASETCSGCNAARYCGSFCQHRDWEKHHHVCGQSLQ (domain or fragment, UniProt O75081 551-597, looked up) [ETO2-NHR4 (NHR4 domain of human ETO2, residues 551-597)] as the molecule, how does the Kd [3] read?
**A.** 30 µM

**Q.** Which Kd [4] does the source give for B1 here?
**A.** 3 µM

**Q.** With B2 as the molecule, how does the Kd [4] read?
**A.** 6 µM

**Q.** And the “KD in the presence of PKA (RIIα)” value [5]?
**A.** 50 µM

**Q.** Which “stoichiometry N” value (SEC-MALS) does the source give for B3 here?
**A.** 2 and 4

**Q.** With B4 as the molecule, how does the “stoichiometry N” value (SEC-MALS) read?
**A.** 4

**Q.** Which results are given for B5?
**A.** increase of binding affinity compared to the individual binding sites (ETO2-NHR4 [6]): up to 10 fold; increase of binding affinity with ETO2-NHR3-4 compared to the NHR4 domain alone (ETO2-NHR3-4 [7]): 10 fold
